Measurements reported in ChEMBL document CHEMBL4033788, “Novel Ligustrazine-Based Analogs of Piperlongumine Potently Suppress Proliferation and Metastasis of Colorectal Cancer Cells in Vitro and in Vivo” (J Med Chem, 2018).
Activity calls are given as the source filed them. The calls are words filed in the database; no cut-off is given here.

Key:
K562 = test: Antiproliferative activity against human K562 cells after 72 hrs in presence of ligustrazine by MTT assay; assay type: functional, cell-based; conditions: K562, 72 h
How it was run: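 Cells grown in RPMI 1640 with 10% FBS in 96-well plates overnight, then exposed to test agents in triplicate for 72 h. MTT (5 mg/mL stock) added for the last 4 h, formazan dissolved in DMSO, absorbance read at 570 nm. Inhibition = (1 − OD treated/OD control) × 100%.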

HCT-116 [1] = test: Antiproliferative activity against human HCT116 cells at 8 uM after 72 hrs by MTT assay; assay type: functional, cell-based
How it was run: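 HCT-116 cells pretreated with or without GSH (10 mM) for 1 h, washed, then treated for 72 h. Viability measured by MTT and inhibitory rates calculated. Mean ± SD of three independent experiments.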

HCT-116 [2] = test: Inhibition of TGF-beta1-induced increase in expression levels of MMP-9 protein in human HCT116 cells at 50 nM after 48 hrs by Western blot analysis; assay type: functional, cell-based
How it was run: (§1)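 HCT-116 cells (1 × 10^6/well, plated overnight) were exposed to TGF-β1 (10 ng/mL) for 48 h, with or without test compound; vehicle was 0.1% DMSO. Lysates (20 μg/lane) were run on 7.5% SDS-PAGE and blotted to PVDF, with primary antibody overnight at 4 °C and HRP/ECL detection. Band densities were normalised to β-actin across three independent experiments.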

HCT-116 [3] = test: Inhibition of TGF-beta1-induced increase in expression levels of snail protein in human HCT116 cells at 50 nM after 48 hrs by Western blot analysis; assay type: functional, cell-based; how it was run: as §1
[4] = target: T1, Catenin beta-1 (Homo sapiens) (UniProt P35222); test: Inhibition of TGF-beta1-regulated decrease in cytoplasmic beta-catenin in human HCT116 cells at 50 nM after 48 hrs by Western blot analysis; assay type: cell-based
T1 sequence (whole entry): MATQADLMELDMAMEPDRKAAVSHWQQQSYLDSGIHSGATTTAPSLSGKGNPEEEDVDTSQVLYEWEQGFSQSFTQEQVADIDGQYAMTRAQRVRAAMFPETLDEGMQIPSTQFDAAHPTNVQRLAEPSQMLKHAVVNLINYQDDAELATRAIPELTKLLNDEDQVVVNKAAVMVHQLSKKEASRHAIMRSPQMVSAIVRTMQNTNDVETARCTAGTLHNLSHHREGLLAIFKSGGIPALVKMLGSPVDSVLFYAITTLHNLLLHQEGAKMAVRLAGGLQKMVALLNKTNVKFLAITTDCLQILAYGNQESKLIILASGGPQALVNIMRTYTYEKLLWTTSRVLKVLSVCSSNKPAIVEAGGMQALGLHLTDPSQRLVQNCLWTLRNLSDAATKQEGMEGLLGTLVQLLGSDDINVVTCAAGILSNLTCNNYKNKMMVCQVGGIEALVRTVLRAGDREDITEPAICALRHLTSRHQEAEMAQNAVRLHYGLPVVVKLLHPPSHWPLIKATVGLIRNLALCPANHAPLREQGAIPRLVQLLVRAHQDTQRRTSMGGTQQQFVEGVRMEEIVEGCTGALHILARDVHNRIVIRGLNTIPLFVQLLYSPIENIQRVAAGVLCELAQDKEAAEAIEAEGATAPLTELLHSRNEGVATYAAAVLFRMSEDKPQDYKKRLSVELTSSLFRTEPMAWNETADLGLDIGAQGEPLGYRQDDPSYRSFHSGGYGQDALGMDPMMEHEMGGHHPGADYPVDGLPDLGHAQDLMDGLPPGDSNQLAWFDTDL
How it was run: (§2)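 Cytoplasmic and nuclear β-catenin were measured by Western blot in HCT-116 cells given TGF-β1 (10 ng/mL) for 48 h, with or without compound, against 0.1% DMSO vehicle. Lysates (20 μg/lane) were run on 7.5% gels and transferred to PVDF, with Lamin A among the antibodies used. Blots were read by ECL and densitometry, n = 3 independent experiments.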

HCT-116 [5] = test: Cytotoxicity against human HCT116 cells assessed as reduction in cell viability at 50 nM after 72 hrs by MTT assay; assay type: cell-based; conditions: hct-116, 72 h, 0.05 µM
How it was run: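 HCT-116 cells exposed to TGF-β1 (10 ng/mL) alone or combined with test agent at 2, 10 or 50 nM for 24, 48 or 72 h. Viability read by MTT (formazan in DMSO, 570 nm).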

[6] = Stability of compound in stimulated gastric fluid at 1 uM after 4 hrs by LC-MS/MS analysis
[7] = Induction of ROS accumulation in human CCD-841 cells at 1 to 10 uM up to 3 hrs by DCFH-DA staining-based fluorescence spectrometric analysis; assay type: cell-based; conditions: ccd-841, 3 h
How it was run: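 HCT-116 and CCD-841 cells treated in triplicate at 1, 5 and 10 μM for 1, 2 and 3 h. Intracellular ROS stained with DCFH-DA and fluorescence read on a microplate reader. Values expressed relative to DMSO control, from three separate experiments.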

Mus musculus = test: Toxicity in BALB/c nude mouse assessed as reduction in body weight at 2.5 to 5 mg/kg, ip administered for 21 consecutive days; assay type: organism-based; conditions: in vivo
How it was run: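 Male BALB/c nude mice (3−5 weeks) inoculated sc with 1 × 10^7 HCT-116 cells; at tumour volume about 75 mm3 randomized (n = 8 per group) and dosed ip daily at 2.5 or 5 mg/kg for 21 consecutive days. Body weights monitored; liver, kidney, lung and heart inspected for size and morphology at sacrifice.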

HCT-116 [8] = test: Inhibition of TGF-beta1-induced increase in expression levels of MMP-9 protein in human HCT116 cells after 48 hrs by Western blot analysis; assay type: functional, cell-based
How it was run: (§3)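 HCT-116 cells treated with or without TGF-β1 (10 ng/mL) for 48 h, with or without test agent. Lysates (20 μg/lane) run on 7.5% SDS-PAGE and transferred to PVDF. Probed for p-Akt (Ser473), Akt, p-GSK-3β (S9), GSK-3β, E-cadherin, MMP-9 and β-actin, detected by ECL. Densitometry relative to β-actin or total protein. Three independent experiments.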

[9] = target: RAC-alpha serine/threonine-protein kinase (Homo sapiens) (UniProt P31749); test: Inhibition of TGF-beta1-induced AKT phosphorylation in human HCT116 cells after 48 hrs by Western blot analysis; assay type: cell-based; how it was run: as §3
[10] = target: T1, Catenin beta-1 (Homo sapiens); test: Inhibition of TGF-beta1-regulated increase in nuclear beta-catenin in human HCT116 cells at 2 to 50 nM after 48 hrs by Western blot analysis; assay type: cell-based; how it was run: as §2

Chain of RAC-alpha serine/threonine-protein kinase (Homo sapiens) (P31749 whole entry): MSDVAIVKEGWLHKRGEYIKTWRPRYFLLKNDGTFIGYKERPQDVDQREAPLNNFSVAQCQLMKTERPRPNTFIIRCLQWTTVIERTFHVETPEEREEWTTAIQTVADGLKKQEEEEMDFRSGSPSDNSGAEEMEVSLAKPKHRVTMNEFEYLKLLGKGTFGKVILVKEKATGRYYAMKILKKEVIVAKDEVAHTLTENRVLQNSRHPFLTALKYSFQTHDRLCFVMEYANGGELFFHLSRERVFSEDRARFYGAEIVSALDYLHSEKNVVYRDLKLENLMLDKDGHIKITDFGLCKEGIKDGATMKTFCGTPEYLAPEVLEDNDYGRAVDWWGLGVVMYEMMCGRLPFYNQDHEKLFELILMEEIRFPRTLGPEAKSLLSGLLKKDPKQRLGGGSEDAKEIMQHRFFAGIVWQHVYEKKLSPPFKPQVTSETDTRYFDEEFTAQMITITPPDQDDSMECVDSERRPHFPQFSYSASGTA

SMILES | IC50 (K562) | Activity (HCT-116 [1]) | inhibition (HCT-116 [2]) | inhibition (HCT-116 [3]) | inhibition [4] | Activity (HCT-116 [5]) | Stability [6] | Activity [7] | Activity (Mus musculus) | inhibition (HCT-116 [8]) | inhibition [9] | inhibition [10]
COc1cc(/C=C/C(=O)N2CCC=CC2=O)cc(OC)c1OC [PIPLARTINE] | 5.09 µM | Active | Active | Active | Active |  |  |  |  |  |  | 
Cc1nc(C)c(/C=C/C(=O)N2CCC=C(Cl)C2=O)nc1C |  |  |  |  |  | Toxic | Stable | Non-Toxic | Non-Toxic | Dose-dependent effect | Dose-dependent effect | Active
